Test results reported in publication PMC4589464 (Hepatology (Baltimore, Md.), 2015).
“Also recorded” adds a separate entry of the source. Where a name gives a salt, the structure may show the parent alone. Read-outs that look alike come from different tables or passages of the source.

Legend:
[1] = Cytotoxicity in MT-4 cells; type: cell-based; conditions: human
HBV [2] = tested on: HBV
HIV-1NL4-3 [3] = tested on: HIV-1NL4-3
HBV [4] = test: microbe, parasite or virus in culture; conditions: Hepatitis B virus, HepG2 2.2.15, 288 h, read-out: IC50 against Anti-HBV
in vitro = type: cell-based; conditions: human
[5] = tested on: HBVETV-R^L180M/S202G/M204V; test: Southern blot assay, Huh-7 cells transfected with ETV-resistant HBV plasmid; type: cell-based; conditions: Hepatitis B virus, Huh-7, read-out: IC50 against HBVETV-R^L180M/S202G/M204V
Outline: (§1)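 Huh-7 cells were transfected with the HBV variant-containing plasmid and cultured with a range of test compound concentrations. Core-associated HBV DNA was extracted and detected by Southern blot hybridization. IC50 was calculated from the change in signal density, generally averaged over two experiments. The fold change was taken relative to the IC50 against wild-type HBV plasmid.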

HBV^WT [6] = conditions: read-out: IC50 against HBV^WT; Southern blotting assay; cited from earlier work
HBVADV-R^A181T/N236T = test: Southern blot assay, Huh-7 cells transfected with ADV-resistant HBV plasmid; type: cell-based; conditions: Hepatitis B virus, Huh-7, read-out: IC50 against HBVADV-R^A181T/N236T
Outline: as §1

[7] = tested on: HBVETV-R^L180M/S202G/M204V; test: HBVETV-R viremia in hu-liver-chimeric-uPA+/+/SCID+/+ mice; type: in vivo; conditions: for effect on HBVETV-R^L180M/S202G/M204V viremia: 0.02 mg/kg/day oral once daily; for effect on HBVETV-R^L180M/S202G/M204V viremia / greatest magnitude of viremia reduction: 14 days; for greatest magnitude of viremia reduction: HBVETV-R-infected mice, 0.02 mg/kg/day oral, average of two mice; for difference in viremia reduction magnitude between HBV^WT and HBVETV-R^L180M/S202G/M204V: mouse model
Outline: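 Human-liver-chimeric uPA+/+/SCID+/+ mice (SCID, uPA-transgenic, liver partly repopulated with human hepatocytes) were inoculated with the HBV variant. Dosing began 8 weeks later, once daily at 0.02 mg/kg/day for 14 days. Serum viremia was followed as log10 copies/ml change from baseline, along with serum human albumin and body weight per mouse. Livers were examined histologically at the end of dosing.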

HBV^WT [8] = test: Southern blot assay, Huh-7 cells transfected with pHBV^WT; type: cell-based; conditions: Hepatitis B virus
HepG2 cells = type: cell-based; conditions: up to 100 μM; for mtDNA synthesis / mtDNA levels / L-lactate levels in culture medium: 12 days culture; for mtDNA synthesis / mtDNA levels: real-time mtDNA-PCR; for viable cell numbers (MTT assay): day 5 of culture
[9] = Serum human albumin and body weight monitoring of treated HBV-infected mice; type: in vivo; conditions: 0.02 mg/kg/day; for serum human albumin (h-albumin) levels: HBV^WT-infected mice; for body weights: treated mice, 14 days
HIV-2 strains = test: Activity against HIV-2 strains; type: cell-based; conditions: Table S1
HBV^WT [10] = test: HBV^WT viremia in hu-liver-chimeric-uPA+/+/SCID+/+ mice; type: in vivo; conditions: 0.02 mg/kg/day oral, 14 days; for greatest magnitude of serum HBV-DNA level reduction: HBV^WT-infected mice
[11] = type: in vivo; conditions: hu-liver-chimeric mice, 14-day administration
HIV-1 = conditions: read-out: in vitro anti-HIV-1 IC90 concentration; cited from earlier work
[12] = intraperitoneal administration 20 mg/kg; cited from earlier work
[13] = cited from earlier work
HIV-1NL4-3 [14] = test: microbe, parasite or virus in culture; conditions: Human immunodeficiency virus 1, MT4, read-out: IC50 against Anti-HIV-1
[15] = Huh-7, read-out: IC50 against HBV^WT
[16] = Huh-7, read-out: IC50 against HBV^WT (Southern blot)

SMILES | CC50 [1] | S.I. with Anti-HBV (CC50/IC50) (HBV [2]; HepG2 2.2.15 cells) | S.I. with Anti-HIV-1 (CC50/IC50) (HIV-1NL4-3 [3]; MT-4 cells) | IC50 (HBV [4]) | CC50 (in vitro) | further results
Nc1ccn([C@@H]2CS[C@H](CO)O2)c(=O)n1 [3TC, lamivudine] | > 100 µM | > 3,300 | > 340 | 0.03 ± 0.01 µM | > 100 µM | 
Nc1nc(NC2CC2)c2ncn([C@H]3C=C[C@@H](CO)C3)c2n1 [ABC, abacavir] | > 100 µM | > 26 | > 170 | 3.9 ± 1 µM | > 100 µM | 
CC(C)(C)C(=O)OCOP(=O)(COCCn1cnc2c(N)ncnc21)OCOC(=O)C(C)(C)C [ADV, adefovir dipivoxil] | 5.1 ± 1 µM | > 500 | 21 | 0.2 ± 0.08 µM | > 100 µM | IC50 [5]: 36.4 ± 23.5 µM; IC50 (HBV^WT [6]): 7.7 µM; IC50 (HBVADV-R^A181T/N236T): 39.5 ± 13.3 µM
Cc1cn([C@H]2C[C@H](N=[N+]=[N-])[C@@H](CO)O2)c(=O)[nH]c1=O [AZT, 3′-azido-3′-deoxythymidine] | 30.5 ± 3.1 µM |  | 1,020 | > 100 µM | > 100 µM | 
N#C[C@]1(CO)O[C@@H](n2cnc3c(N)nc(N)nc32)C[C@@H]1O [CAdA, 4′-C-cyano-2-amino-2′-deoxyadenosine] | 3.5 ± 1.2 µM | 9,500 | 8,750 | 0.0004 ± 0.0002 µM | 3.8 ± 1 µM | effect on HBVETV-R^L180M/S202G/M204V viremia [7]: significant level of viremia reduction by day 7; greatest magnitude of viremia reduction [7]: -1.4 log10 copies/ml; difference in viremia reduction magnitude between HBV^WT and HBVETV-R^L180M/S202G/M204V [7]: 30 fold; IC50 (HBV^WT [8]; [15]): 0.007 ± 0.01 µM; IC50 (HBV^WT [8]; [16]): 0.0072 µM; mtDNA synthesis / mtDNA levels (HepG2 cells): significantly lowered the levels of mtDNA; L-lactate levels in culture medium (HepG2 cells): severely lowered the levels of L-lactate and viable cell numbers; viable cell numbers (MTT assay) (HepG2 cells): severely lowered the levels of L-lactate and viable cell numbers; IC50 [5]: 0.07 ± 0.01 µM; serum human albumin (h-albumin) levels [9]: moderately decreased h-albumin levels; body weights [9]: no significant difference in body weights; activity against HIV-2 strains (HIV-2 strains): potent activity against HIV-2 strains; IC50 (HBVADV-R^A181T/N236T): 0.09 ± 0.07 µM; effect on HBV^WT viremia (HBV^WT [10]): significantly blocked the replication of HBV; greatest magnitude of serum HBV-DNA level reduction (HBV^WT [10]): -2.9 log10 copies/ml
N#C[C@]1(CO)O[C@@H](n2cnc3c(=O)[nH]c(N)nc32)C[C@@H]1O [CdG, 4′-C-cyano-2′-deoxyguanosine] | 2.8 ± 0.9 µM | 8,000 | 7,000 | 0.0004 ± 0.0001 µM | 3.2 ± 0.7 µM | effect on HBVETV-R^L180M/S202G/M204V viremia [7]: significant level of viremia reduction by day 7; greatest magnitude of viremia reduction [7]: -1.2 log10 copies/ml; difference in viremia reduction magnitude between HBV^WT and HBVETV-R^L180M/S202G/M204V [7]: 30 fold; IC50 (HBV^WT [8]; [15]): 0.01 ± 0.002 µM; IC50 (HBV^WT [8]; [16]): 0.0098 µM; mtDNA synthesis / mtDNA levels (HepG2 cells): significantly lowered the levels of mtDNA; L-lactate levels in culture medium (HepG2 cells): severely lowered the levels of L-lactate and viable cell numbers; viable cell numbers (MTT assay) (HepG2 cells): severely lowered the levels of L-lactate and viable cell numbers; IC50 [5]: 0.04 ± 0.03 µM; serum human albumin (h-albumin) levels [9]: moderately decreased h-albumin levels; body weights [9]: no significant difference in body weights; liver toxicity [11]: no significant liver toxicity or general toxicity; activity against HIV-2 strains (HIV-2 strains): potent activity against HIV-2 strains; IC50 (HBVADV-R^A181T/N236T): 0.04 ± 0.02 µM; effect on HBV^WT viremia (HBV^WT [10]): significantly blocked the replication of HBV; greatest magnitude of serum HBV-DNA level reduction (HBV^WT [10]): -2.7 log10 copies/ml
C#C[C@]1(CO)O[C@@H](n2cnc3c(N)nc(F)nc32)C[C@@H]1O [EFdA, 4′-ethynyl-2-fluoro-2′-deoxyadenosine] | 19.2 ± 5.9 µM | > 630 | 64,000 | 0.16 ± 0.03 µM | > 100 µM | IC90 (HIV-1): ~0.005 µM; maximal concentration [12]: 4 µg/mL; time of maximal concentration [12]: 30 min
C#C[C@]1(COP(=O)(O)OP(=O)(O)OP(=O)(O)O)O[C@@H](n2cnc3c(N)nc(F)nc32)C[C@@H]1O [EFdA-TP] |  |  |  |  |  | half-life [13]: ≥ 17 h
C=C1[C@H](CO)[C@@H](O)C[C@@H]1n1cnc2c(=O)[nH]c(N)nc21 [ETV, entecavir] | 39.1 ± 8.7 µM | > 140,000 | 38 | 0.0007 ± 0.0002 µM | > 100 µM | effect on HBVETV-R^L180M/S202G/M204V viremia [7]: completely failed to reduce; also recorded: essentially no reduction; IC50 (HBV^WT [8]; [15]): 0.014 ± 0.008 µM; IC50 (HBV^WT [8]; [16]): 0.0141 µM; mtDNA synthesis / mtDNA levels (HepG2 cells): no reduction of mtDNA synthesis was observed; L-lactate levels in culture medium (HepG2 cells): no L-lactate level changes were identified; viable cell numbers (MTT assay) (HepG2 cells): slight and moderate decreases in the cell viability; number of HBV copies in HepG2 2.2.15 cells (HBV [2]; at 100 nM, 12-day culture, cells alone 9.0 × 10^5 copies/well): ~ 0.9 × 10^5 copies/well; IC50 [5]: > 1 µM; serum human albumin (h-albumin) levels [9]: comparable decrease of h-albumin levels; body weights [9]: no significant difference in body weights; IC50 (HBVADV-R^A181T/N236T): 0.18 µM; effect on HBV^WT viremia (HBV^WT [10]): viremia levels significantly went down
C#C[C@@]1(CO)C=C[C@H](n2cc(C)c(=O)[nH]c2=O)O1 [Ed4T, 2′,3′-didehydro-3′-deoxy-4′-ethynylthymidine] | > 100 µM |  | > 380 | > 100 µM | > 100 µM | 
Nc1nc(=O)n([C@@H]2CS[C@H](CO)O2)cc1F [FTC, emtricitabine] | > 100 µM |  |  | 0.02 ± 0.01 µM | > 100 µM | IC50 (HIV-1NL4-3 [14]): 0.23 ± 0.1 µM; S.I. with Anti-HBV (CC50/IC50) (HBV [2]): > 5,000; S.I. with Anti-HIV-1 (CC50/IC50) (HIV-1NL4-3 [3]): > 430
Cc1cn([C@@H]2C[C@@H](O)[C@H](CO)O2)c(=O)[nH]c1=O [LdT, telbivudine] | > 100 µM | > 14,000 |  | 0.007 ± 0.001 µM | > 100 µM | 
CC(C)OC(=O)OCOP(=O)(CO[C@H](C)Cn1cnc2c(N)ncnc21)OCOC(=O)OC(C)C [TDF, tenofovir disoproxil fumarate] |  | > 2,500 | 70 | 0.04 ± 0.01 µM | > 100 µM | CC50 ([1]; MT-4 cells): 40.4 ± 11.3 µM
Cc1cn([C@H]2C=C[C@@H](CO)O2)c(=O)[nH]c1=O [d4T, 2′,3′-didehydro-3′-deoxythymidine] | > 100 µM |  |  | > 100 µM | > 100 µM | S.I. with Anti-HIV-1 (CC50/IC50) (HIV-1NL4-3 [3]): > 150
Nc1ccn([C@H]2CC[C@@H](CO)O2)c(=O)n1 [ddC, 2′,3′-dideoxycytidine] |  | > 130 | > 300 | 0.75 ± 0.12 µM | > 100 µM | CC50 ([1]; MT-4 cells): > 100 µM; mtDNA synthesis / mtDNA levels (HepG2 cells): significantly decreased mtDNA synthesis at 1 μM and beyond; L-lactate levels in culture medium (HepG2 cells): without causing any significant decrease in L-lactate amounts or viable cell numbers; viable cell numbers (MTT assay) (HepG2 cells): without causing any significant decrease in L-lactate amounts or viable cell numbers
OC[C@@H]1CC[C@H](n2cnc3c(O)ncnc32)O1 [ddI, 2′,3′-dideoxyinosine] | > 100 µM |  |  | 3.7 ± 0.7 µM | > 100 µM | 
